Measurements gathered from unrelated publications.
Each line is one published result; the experiments were not run side by side.
SLC6A3: Sodium-dependent dopamine transporter (SLC6A3, Homo sapiens, UniProt Q01959)
PDE10A: cAMP and cAMP-inhibited cGMP 3',5'-cyclic phosphodiesterase 10A (PDE10A, Homo sapiens, UniProt Q9Y233)

| SMILES | target | effect on | mode | method | tested at | inhibition |
| --- | --- | --- | --- | --- | --- | --- |
| CCOC(=O)[C@@]12C[C@@H]1[C@@H](n1cnc3c(NCCCCCc4ccccc4)nc(I)nc31)[C@H](O)[C@@H]2O | SLC6A3 | ligand displacement | – | radioligand | 10 µM | 85% |
| COc1cc2ncnc(Cc3cccc4ccccc34)c2cc1OC | PDE10A | enzyme activity | inhibitor | FP | 0.1 µM | 56% |
| CCOC(=O)[C@@]12C[C@@H]1[C@@H](n1cnc3c(NCc4cccc(Cl)c4)nc(C#Cc4ccc(Cl)s4)nc31)[C@H](O)[C@@H]2O | SLC6A3 | ligand displacement | – | radioligand | 10 µM | 75% |
| COc1ccc2c(Cc3ccc(OC)c(OC)c3)ncnc2c1 | PDE10A | enzyme activity | inhibitor | FP | 0.1 µM | 22% |
| NC/C(=C\F)COc1cccc(Cn2c(=S)[nH]c(=O)c3[nH]cnc32)c1 | SLC6A3 | ligand displacement | – | radioligand | 10 µM | < 50% |
| COc1ccc2c(Cc3cccc(-c4ccccc4)c3)ncnc2c1 | PDE10A | enzyme activity | inhibitor | FP | 0.1 µM | 22% |
| NC(=O)CC[C@H](N)C(=O)NCC(=O)NCC(=O)N[C@@H](CC(=O)O)C(=O)N[C@@H](Cc1ccccc1)C(=O)O | Angiotensin-converting enzyme (ACE, Homo sapiens, UniProt P12821) | enzyme activity | inhibitor | – | 1.4 mM | 49.9% |
| CCOC(=O)[C@@]12C[C@@H]1[C@@H](n1cnc3c(NCc4cccc(Cl)c4)nc(I)nc31)[C@H](O)[C@@H]2O | SLC6A3 | ligand displacement | – | radioligand | 10 µM | 37% |
| C#Cc1cc(-c2cc(Nc3nc(N[C@@H](C)c4ccc(F)cn4)ncc3Cl)n[nH]2)ccc1C=O | Activated CDC42 kinase 1 (TNK2, Homo sapiens, UniProt Q07912) | enzyme activity | inhibitor | – | 0.2 µM | 73.3% |
| COc1cc2ncnc(Cc3cccc(-c4ccccc4)c3C)c2cc1OC | PDE10A | enzyme activity | inhibitor | FP | 0.1 µM | 54% |
| O[C@@H]1[C@H](O)[C@@H]2C[C@@H]2[C@H]1n1cnc2c(NCCC3CC3)nc(I)nc21 | SLC6A3 | ligand displacement | – | radioligand | 10 µM | 9% |
| COc1ccc2c(Cc3cccc(-c4ccccc4)c3)ccnc2c1 | PDE10A | enzyme activity | inhibitor | FP | 0.1 µM | 22% |
| CCOC(=O)[C@@]12C[C@@H]1[C@@H](n1cnc3c(Nc4ccccc4)nc(C#Cc4ccc(Cl)s4)nc31)[C@H](O)[C@@H]2O | SLC6A3 | ligand displacement | – | radioligand | 10 µM | 89% |
| Cc1cc(F)cc2c(CCC(=O)N[C@@H]3C(=O)NC[C@H]3O)c(-c3ccc(F)cc3)[nH]c12 | SLC6A3 | cell-free assay | – | – | 10 µM | 17% |
| Cc1cc(O)c(-c2ccc([C@@H](C)CN(C)C)cc2)c2c1[nH]c(=O)c1sccc12 | Ephrin type-B receptor 4 (EPHB4, Homo sapiens, UniProt P54760) | cell-free assay | inhibitor | – | 0.1 µM | -4.58% |
| CCN1/C(=C/C(C)=O)Sc2ccc(F)cc21 | D(3) dopamine receptor (DRD3, Homo sapiens, UniProt P35462) | ligand displacement | – | radioligand | 10 µM | 0% |
| c1ccc(-c2cccc(Cc3nccc4ccccc34)c2)cc1 | PDE10A | enzyme activity | inhibitor | FP | 0.1 µM | 0% |
| CCOC(=O)[C@@]12C[C@@H]1[C@@H](n1cnc3c(NCCCCc4ccccc4)nc(I)nc31)[C@H](O)[C@@H]2O | SLC6A3 | ligand displacement | – | radioligand | 10 µM | 19% |
